Results taken from ChEMBL document CHEMBL1154876, “Synthesis and antimicrobial studies on novel sulfonamides containing 4-azidomethyl coumarin” (2010).
In brackets after ≈: the same amount, converted by molar mass.

How the values were obtained:
Format in all cases: functional
Mucor = experiment: Antifungal activity against Mucor fuscus after 48 to 72 hrs by broth micro dilution method
How it was run: (§1)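 Test compounds were prepared as 10 mg/ml DMSO stocks and serially diluted twofold in Sabouraud's dextrose broth over 500, 250, 125, 62.5, 31.25, 16, 8, 4, 2 and 1, alongside fluconazole as reference. Plates were inoculated with 1–5 × 10⁴ cfu/ml and held at 25 °C for 48–72 h. The MIC was the lowest concentration showing no visible growth.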

Aspergillus niger = experiment: Antifungal activity against Aspergillus niger after 48 to 72 hrs by broth microdilution method; how it was run: as §1
Aspergillus fumigatus = experiment: Antifungal activity against Aspergillus fumigatus after 48 to 72 hrs by broth microdilution method; how it was run: as §1
Bacillus subtilis = experiment: Antibacterial activity against Bacillus subtilis MTCC 297 after 18 hrs by broth microdilution method; conditions: MTCC 297, 18 h
Enterococcus faecalis = experiment: Antibacterial activity against Streptococcus faecalis MTCC 3382 after 18 hrs by broth microdilution method; conditions: MTCC 3382, 18 h
Escherichia coli = experiment: Antibacterial activity against Escherichia coli MTCC 1089 after 18 hrs by broth microdilution method; conditions: MTCC 1089, 18 h
Fusarium oxysporum = experiment: Antifungal activity against Fusarium oxysporum after 48 to 72 hrs by broth microdilution method; how it was run: as §1
Candida albicans = experiment: Antifungal activity against Candida albicans after 48 to 72 hrs by broth microdilution method; how it was run: as §1
Staphylococcus aureus = experiment: Antibacterial activity against Staphylococcus aureus MTCC 3160 after 18 hrs by broth microdilution method; conditions: MTCC 3160, 18 h
Pseudomonas aeruginosa = experiment: Antibacterial activity against Pseudomonas aeruginosa MTCC 1034 after 18 hrs by broth microdilution method; conditions: MTCC 1034, 18 h
Penicillium chrysogenum = experiment: Antifungal activity against Penicillium chrysogenum after 48 to 72 hrs by broth microdilution method; how it was run: as §1
Klebsiella pneumoniae = experiment: Antibacterial activity against Klebsiella pneumoniae MTCC 3384 after 18 hrs by broth microdilution method; conditions: MTCC 3384, 18 h

Row | SMILES | MIC (Mucor) [µg/mL] | MIC (Aspergillus niger) [µg/mL] | MIC (Aspergillus fumigatus) [µg/mL] | MIC (Bacillus subtilis) [µg/mL] | MIC (Enterococcus faecalis) [µg/mL] | MIC (Escherichia coli) [µg/mL] | MIC (Fusarium oxysporum) [µg/mL] | MIC (Candida albicans) [µg/mL] | MIC (Staphylococcus aureus) [µg/mL] | MIC (Pseudomonas aeruginosa) [µg/mL] | MIC (Penicillium chrysogenum) [µg/mL] | MIC (Klebsiella pneumoniae) [µg/mL]
1 | Cc1cc2oc(=O)cc(CN=[N+]=[N-])c2cc1S(=O)(=O)Nc1ccc(Cl)cc1[N+](=O)[O-] | 8 (≈ 17.8 µM) | 62.5 (≈ 139 µM) | > 500 | 250 (≈ 556 µM) | 4 (≈ 8.89 µM) | > 500 | 1 (≈ 2.22 µM) | 16 (≈ 35.6 µM) | 4 (≈ 8.89 µM) | 8 (≈ 17.8 µM) | 125 (≈ 278 µM) | 16 (≈ 35.6 µM)
2 | Cc1cc2oc(=O)cc(CN=[N+]=[N-])c2cc1S(=O)(=O)Nc1cccc2ccccc12 | 31.2 (≈ 74.3 µM) | 1 (≈ 2.38 µM) | 2 (≈ 4.76 µM) | > 500 | 2 (≈ 4.76 µM) | > 500 | 1 (≈ 2.38 µM) | 8 (≈ 19 µM) | 16 (≈ 38.1 µM) | 8 (≈ 19 µM) | 16 (≈ 38.1 µM) | 1 (≈ 2.38 µM)
3 | Cc1ccc(NS(=O)(=O)c2cc3c(CN=[N+]=[N-])cc(=O)oc3cc2C)c([N+](=O)[O-])c1 | 62.5 (≈ 146 µM) | 31.2 (≈ 72.8 µM) | 125 (≈ 291 µM) | 250 (≈ 582 µM) | 1 (≈ 2.33 µM) | 250 (≈ 582 µM) | 1 (≈ 2.33 µM) | 16 (≈ 37.3 µM) | 16 (≈ 37.3 µM) | 16 (≈ 37.3 µM) | 31.2 (≈ 72.8 µM) | 4 (≈ 9.32 µM)
4 | Cc1cc([N+](=O)[O-])ccc1NS(=O)(=O)c1cc2c(CN=[N+]=[N-])cc(=O)oc2cc1C | 2 (≈ 4.66 µM) | 4 (≈ 9.32 µM) | 8 (≈ 18.6 µM) | 4 (≈ 9.32 µM) | 4 (≈ 9.32 µM) | 125 (≈ 291 µM) | 2 (≈ 4.66 µM) | 16 (≈ 37.3 µM) | 16 (≈ 37.3 µM) | 125 (≈ 291 µM) | 2 (≈ 4.66 µM) | 31.2 (≈ 72.8 µM)
